Active and inactive are the calls of the source. The calls are words filed in the database; no cut-off is given here.
How the values were obtained:
Mus musculus [1] = experiment: Protection against APAP induced liver injury in mouse assessed as liver centrilobular necrosis at 250 mg/kg, ip administered at 1.5 hrs; format: functional
How it was run: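 Wild-type mice were given APAP orally. NAC at 250 mg/kg was then injected intraperitoneally at 1.5, 2.5 or 3.5 h after APAP. Liver centrilobular necrosis was then assessed.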

Mus musculus [2] = experiment: Protection against APAP induced liver injury in mouse assessed as liver centrilobular necrosis at 250 mg/kg, ip administered at 2.5 hrs; format: functional, organism-based
Mus musculus [3] = experiment: Protection against APAP induced liver injury in mouse assessed as liver centrilobular necrosis at 250 mg/kg, ip administered at 3.5 hrs; format: functional, organism-based
Mus musculus [4] = experiment: Protection against APAP induced liver injury in mouse assessed as decrease in ALT level at 250 mg/kg, ip administered at 2.5 hrs; format: functional, organism-based; conditions: Serum
Mus musculus [5] = experiment: Protection against APAP induced liver injury in mouse assessed as decrease in ALT level at 250 mg/kg, ip administered at 1.5 hrs; format: functional, organism-based; conditions: Serum
[6] = biological target: T1, Serine/threonine-protein kinase 3 (Homo sapiens, UniProt Q13188); experiment: Inhibition of recombinant His-tagged full-length MST2 (unknown origin) expressing in Escherichia coli assessed as GST-tagged MOB1a phosphorylation level incubated for 30 mins by immunoblot analysis
T1 sequence (Q13188 whole entry): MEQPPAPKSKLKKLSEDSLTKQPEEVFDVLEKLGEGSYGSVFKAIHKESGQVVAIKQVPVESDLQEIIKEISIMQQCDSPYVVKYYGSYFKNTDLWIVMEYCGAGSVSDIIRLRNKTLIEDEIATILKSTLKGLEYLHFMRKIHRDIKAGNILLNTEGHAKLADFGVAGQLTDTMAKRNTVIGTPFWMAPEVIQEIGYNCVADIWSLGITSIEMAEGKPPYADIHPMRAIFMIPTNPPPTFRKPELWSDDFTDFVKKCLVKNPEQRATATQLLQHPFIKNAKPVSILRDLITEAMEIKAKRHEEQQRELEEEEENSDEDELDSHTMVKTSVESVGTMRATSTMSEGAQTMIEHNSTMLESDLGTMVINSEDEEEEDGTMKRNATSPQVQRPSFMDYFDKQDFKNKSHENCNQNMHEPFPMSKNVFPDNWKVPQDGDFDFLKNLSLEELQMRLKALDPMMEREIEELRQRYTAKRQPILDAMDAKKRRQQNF

## CC(=O)N[C@@H](CS)C(=O)O [ACETYLCYSTEINE]
Mus musculus [1]
  Activity: Active
Mus musculus [1]; record 2
  Activity: 80%
Mus musculus [2]
  Activity: inactive
Mus musculus [3]
  Activity: inactive
Mus musculus [4]
  Activity: Active
Mus musculus [5]
  Activity: Active

## CN1C(=O)c2sccc2N(C)c2nc(Nc3ccc(S(=O)(=O)NC4CC4)cc3)ncc21
[6]
  IC50: 207 nM

## CN1C(=O)c2sccc2N(C)c2nc(Nc3ccc(S(C)(=O)=O)cc3)ncc21
[6]
  IC50: 596 nM

## CN1CCC(NS(=O)(=O)c2ccc(Nc3ncc4c(n3)N(C)c3ccsc3C(=O)N4C)cc2)CC1
[6]
  IC50: 3840 nM

## CSc1ccc(Nc2ncc3c(n2)N(C)c2ccsc2C(=O)N3C)cc1
[6]
  IC50: 1160 nM
